Laboratory results taken from ChEMBL document CHEMBL5537124, “Unexpected rearrangement of ivermectin in the synthesis of new derivatives with trypanocidal and antiplasmodial activities” (Eur J Med Chem, 2024).

Assays:
[1] = tested on: Trypanosoma brucei brucei; experiment: Trypanocidal activity against Trypanosoma brucei brucei 221a assessed as parasite growth inhibition measured after 24 hrs by resazurin dye based microplate reader analysis; assay type: functional
Outline: (§1)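 Seeded at 1 × 10^4 mL-1 (T. b. brucei) or 5 × 10^4 mL-1 (HL-60) in Baltz medium with 16.7 % bovine serum and 0.9 % DMSO. Test compounds given as tenfold dilutions from 100 μM to 1 nM. Incubated at 37 °C, 5 % CO2. Resazurin added after 24 h, then a further 48 h. Absorbance read at 570/630 nm. GI50 obtained by linear interpolation; mean ± SD of three independent experiments.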

[2] = Selectivity index, ratio of GI50 for human HL-60 cells to GI50 for Trypanosoma brucei brucei 221a; assay type: toxicity; settings: for selectivity ratio: HL-60 cells versus Trypanosoma brucei brucei 221a, read-out: RatioGI50
Outline: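 Ratio of GI50 for HL-60 to GI50 for T. b. brucei, both from the resazurin growth assay.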

Trypanosoma cruzi = experiment: Antitrypanosomal activity against trypomastigote form of Trypanosoma cruzi Dm28c expressing beta-galactosidase using chlorophenol red beta-D-galactopyranoside as enzyme substrate measured after 24 hrs by colorimetric analysis; assay type: functional, organism-based
Huh-7 = experiment: Cytotoxicity against human Huh-7 cells infected with luciferase-expressing Plasmodium berghei assessed as effect on cell confluency pretreated for 1 hr followed by parasite infection and measured 46 hrs post infection by alamar blue staining based analysis; assay type: toxicity; settings: huh-7, 47 h
Outline: (§2)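 Huh7 hepatoma cells in RPMI-1640 with 10 % FCS, seeded at 1 × 10^4 per well and left overnight. Seven compound concentrations, serially diluted from 10 mM DMSO stocks, applied 1 h before infection; DMSO vehicle control. PbGFP-Luciferase sporozoites from An. stephensi salivary glands added 1:1, plates spun 1800 × g for 5 min. Confluency by AlamarBlue at 46 hpi; parasite load by firefly luciferase at 48 hpi. IC50 from nonlinear regression.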

HL-60 = experiment: Cytotoxicity against human HL-60 cells assessed as cell growth inhibition measured after 24 hrs by resazurin dye based microplate reader analysis; assay type: toxicity; settings: hl-60, 24 h; outline: as §1
Plasmodium berghei = experiment: Antiplasmodial activity against luciferase-expressing Plasmodium berghei infected in human Huh-7 cells assessed as reduction in parasitic load pretreated for 1 hr with cells followed by parasite infection and measured 48 hrs post infection by firefly luciferase assay; assay type: functional, organism-based; outline: as §2

Compound	GI50 [1]	selectivity ratio [2]	further results
CC[C@H](C)[C@H]1O[C@]2(CC[C@@H]1C)C[C@@H]1C[C@@H](C/C=C(\C)[C@H](NC(=O)c3ccc(OC)c(O)c3)[C@@H](C)/C=C/C=C3\CO[C@@H]4[C@H](O)C(C)=C[C@@H](C(=O)O1)[C@]34O)O2	3.9 µM	8.2	
CC[C@H](C)[C@H]1O[C@]2(CC[C@@H]1C)C[C@@H]1C[C@@H](C/C=C(\C)[C@H](NC(=O)C(C)C)[C@@H](C)/C=C/C=C3\CO[C@@H]4[C@H](O)[C@](C)(O)C=C(C(=O)O1)[C@]34O)O2	6.6 µM	5.1	
CC[C@H](C)[C@H]1O[C@]2(CC[C@@H]1C)C[C@@H]1C[C@@H](C/C=C(\C)[C@H](NC(=O)c3ccco3)[C@@H](C)/C=C/C=C3\CO[C@@H]4[C@H](O)C(C)=C[C@@H](C(=O)O1)[C@]34O)O2	10.2 µM	3.1	
CC[C@H](C)[C@H]1O[C@]2(CC[C@@H]1C)C[C@@H]1C[C@@H](C/C=C(\C)[C@H](NC(=O)c3ccccc3)[C@@H](C)/C=C/C=C3\CO[C@@H]4[C@H](O)[C@](C)(O)C=C(C(=O)O1)[C@]34O)O2	4.3 µM	7	
CCC(=O)N[C@H]1/C(C)=C/C[C@@H]2C[C@@H](C[C@]3(CC[C@H](C)[C@@H]([C@@H](C)CC)O3)O2)OC(=O)C2=C[C@@](C)(O)[C@@H](O)[C@H]3OC/C(=C\C=C\[C@@H]1C)[C@@]23O	8.1 µM	4.3	
IVERMECTIN [listing 1 of 2 here]			EC50 (Trypanosoma cruzi): 10.4 µM; Activity (Huh-7): Non-Toxic; GI50 (HL-60): 31.3 µM; RatioGI50 [2]: 2.1; IC50 (Plasmodium berghei; huh-7): 0.911 µM
CC[C@H](C)[C@H]1O[C@]2(CC[C@@H]1C)C[C@@H]1C[C@@H](C/C=C(\C)[C@H](NC(=O)C34CC5CC(CC(C5)C3)C4)[C@@H](C)/C=C/C=C3\CO[C@@H]4[C@H](O)C(C)=C[C@@H](C(=O)O1)[C@]34O)O2	19.1 µM	1.6	
CC[C@H](C)[C@H]1O[C@]2(CC[C@@H]1C)C[C@@H]1C[C@@H](C/C=C(\C)[C@@H](O)[C@@H](C)/C=C/C=C3\CO[C@@H]4[C@H](O)C(C)=C[C@@H](C(=O)O1)[C@]34O)O2 [IVM AGLYCONE]	6.1 µM	5.8	Activity (Huh-7): Non-Toxic; IC50 (Plasmodium berghei; Plasmodium berghei, Huh-7): 5.45 µM
CC[C@H](C)[C@H]1O[C@]2(CC[C@@H]1C)C[C@@H]1C[C@@H](C/C=C(\C)[C@H](NC(=O)c3ccccc3)[C@@H](C)/C=C/C=C3\CO[C@@H]4[C@H](O)C(C)=C[C@@H](C(=O)O1)[C@]34O)O2	8.6 µM	3.6	
CC[n+]1c(-c2ccccc2)c2cc(N)ccc2c2ccc(N)cc21 [HOMIDIUM BROMIDE]	0.086 µM	67.4	
CC[C@H](C)[C@H]1O[C@]2(CC[C@@H]1C)C[C@@H]1C[C@@H](C/C=C(\C)[C@H](NC(C)=O)[C@@H](C)/C=C/C=C3\CO[C@@H]4[C@H](O)[C@](C)(O)C=C(C(=O)O1)[C@]34O)O2	7.5 µM	4.5	Activity (Huh-7): Non-Toxic; IC50 (Plasmodium berghei; Plasmodium berghei, Huh-7): 0.379 µM
CCCCCCCCCC(=O)N[C@H]1/C(C)=C/C[C@@H]2C[C@@H](C[C@]3(CC[C@H](C)[C@@H]([C@@H](C)CC)O3)O2)OC(=O)C2=C[C@@](C)(O)[C@@H](O)[C@H]3OC/C(=C\C=C\[C@@H]1C)[C@@]23O	4.1 µM	7.8	
CC[C@H](C)[C@H]1O[C@]2(CC[C@@H]1C)C[C@@H]1C[C@@H](C/C=C(\C)[C@H](NC(=O)c3ccc(OC)c(OC)c3)[C@@H](C)/C=C/C=C3\CO[C@@H]4[C@H](O)C(C)=C[C@@H](C(=O)O1)[C@]34O)O2	5.8 µM	5.6	
CC[C@H](C)[C@H]1O[C@]2(CC[C@@H]1C)C[C@@H]1C[C@@H](C/C=C(\C)[C@@H](O[C@H]3C[C@H](OC)[C@@H](O[C@H]4C[C@H](OC)[C@@H](O)[C@H](C)O4)[C@H](C)O3)[C@@H](C)/C=C/C=C3\CO[C@@H]4[C@H](O)[C@](C)(O)C=C(C(=O)O1)[C@]34O)O2	20 µM	1.6	Activity (Huh-7): Non-Toxic; IC50 (Plasmodium berghei; Plasmodium berghei, Huh-7): 4.72 µM
CC[C@H](C)[C@H]1O[C@]2(CC[C@@H]1C)C[C@@H]1C[C@@H](C/C=C(\C)[C@H](NC(=O)c3ccco3)[C@@H](C)/C=C/C=C3\CO[C@@H]4[C@H](O)[C@](C)(O)C=C(C(=O)O1)[C@]34O)O2	4.7 µM	7	
CC[C@H](C)[C@H]1O[C@]2(CC[C@@H]1C)C[C@@H]1C[C@@H](C/C=C(\C)[C@H](NC(=O)CCl)[C@@H](C)/C=C/C=C3\CO[C@@H]4[C@H](O)[C@](C)(O)C=C(C(=O)O1)[C@]34O)O2	0.064 µM	67.2	
CC[C@H](C)[C@H]1O[C@]2(CC[C@@H]1C)C[C@@H]1C[C@@H](C/C=C(\C)[C@H](NC(=O)C(C)C)[C@@H](C)/C=C/C=C3\CO[C@@H]4[C@H](O)C(C)=C[C@@H](C(=O)O1)[C@]34O)O2	10.2 µM	3.3	
CC[C@H](C)[C@H]1O[C@]2(CC[C@@H]1C)C[C@@H]1C[C@@H](C/C=C(\C)[C@H](NC(=O)c3ccc(OC)c(O)c3)[C@@H](C)/C=C/C=C3\CO[C@@H]4[C@H](O)[C@](C)(O)C=C(C(=O)O1)[C@]34O)O2	4.1 µM	8	
CC[C@H](C)[C@H]1O[C@]2(CC[C@@H]1C)C[C@@H]1C[C@@H](C/C=C(\C)[C@H](NC(=O)c3ccc(OC)c(OC)c3)[C@@H](C)/C=C/C=C3\CO[C@@H]4[C@H](O)[C@](C)(O)C=C(C(=O)O1)[C@]34O)O2	5 µM	6.4	
CC[C@H](C)[C@H]1O[C@]2(CC[C@@H]1C)C[C@@H]1C[C@@H](C/C=C(\C)[C@@H](O)[C@@H](C)/C=C/C=C3\CO[C@@H]4[C@H](O)[C@](C)(O)C=C(C(=O)O1)[C@]34O)O2	12.1 µM	2.6	Activity (Huh-7): Non-Toxic; IC50 (Plasmodium berghei; Plasmodium berghei, Huh-7): 2.85 µM
IVERMECTIN [listing 2 of 2 here]	14.6 µM		
Cc1ccc(C(=O)Nc2ccc(S(=O)(=O)O)c3cc(S(=O)(=O)O)cc(S(=O)(=O)O)c23)cc1NC(=O)c1cccc(NC(=O)Nc2cccc(C(=O)Nc3cc(C(=O)Nc4ccc(S(=O)(=O)O)c5cc(S(=O)(=O)O)cc(S(=O)(=O)O)c45)ccc3C)c2)c1 [SURAMIN]	0.036 µM	> 2780	
CCCCCCCCCC(=O)N[C@H]1/C(C)=C/C[C@@H]2C[C@@H](C[C@]3(CC[C@H](C)[C@@H]([C@@H](C)CC)O3)O2)OC(=O)[C@@H]2C=C(C)[C@@H](O)[C@H]3OC/C(=C\C=C\[C@@H]1C)[C@]32O	9.3 µM	3.2	
CC[C@H](C)[C@H]1O[C@]2(CC[C@@H]1C)C[C@@H]1C[C@@H](C/C=C(\C)[C@H](NC(=O)CCl)[C@@H](C)/C=C/C=C3\CO[C@@H]4[C@H](O)C(C)=C[C@@H](C(=O)O1)[C@]34O)O2	0.063 µM	47.6	
CCC(=O)N[C@H]1/C(C)=C/C[C@@H]2C[C@@H](C[C@]3(CC[C@H](C)[C@@H]([C@@H](C)CC)O3)O2)OC(=O)[C@@H]2C=C(C)[C@@H](O)[C@H]3OC/C(=C\C=C\[C@@H]1C)[C@]32O	7.4 µM	4.3	
CC[C@H](C)[C@H]1O[C@]2(CC[C@@H]1C)C[C@@H]1C[C@@H](C/C=C(\C)[C@H](NC(=O)C34CC5CC(CC(C5)C3)C4)[C@@H](C)/C=C/C=C3\CO[C@@H]4[C@H](O)[C@](C)(O)C=C(C(=O)O1)[C@]34O)O2	3 µM	10.3	
CC[C@H](C)[C@H]1O[C@]2(CC[C@@H]1C)C[C@@H]1C[C@@H](C/C=C(\C)[C@H](NC(=O)COC)[C@@H](C)/C=C/C=C3\CO[C@@H]4[C@H](O)[C@](C)(O)C=C(C(=O)O1)[C@]34O)O2	18.2 µM	1.8	
CC[C@H](C)[C@H]1O[C@]2(CC[C@@H]1C)C[C@@H]1C[C@@H](C/C=C(\C)[C@H](NC(C)=O)[C@@H](C)/C=C/C=C3\CO[C@@H]4[C@H](O)C(C)=C[C@@H](C(=O)O1)[C@]34O)O2	5.5 µM	5.8	Activity (Huh-7): Non-Toxic; IC50 (Plasmodium berghei; Plasmodium berghei, Huh-7): 1.52 µM
CC[C@H](C)[C@H]1O[C@]2(CC[C@@H]1C)C[C@@H]1C[C@@H](C/C=C(\C)[C@H](NC(=O)COC)[C@@H](C)/C=C/C=C3\CO[C@@H]4[C@H](O)C(C)=C[C@@H](C(=O)O1)[C@]34O)O2	14.4 µM	2.3	
